No end group written: not given here.
Experiments:
erythrocytes = assay: Hemolysis assay; type: cell-based, human; settings: up to 200 μg/mL (285 μmol/L), 30 min, 37 °C, PBS pH 7.2, 540 nm
Outline: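 Human blood was centrifuged for 10 min at 3 500 r/min and 25°C. The erythrocytes were resuspended in PBS (0.01 mol/L, pH 7.2) and exposed to test compound (12.5–200 µg/mL, plus 0) or 0.1% Triton X-100 (positive control) for 30 min at 37°C. Samples were spun 5 min at 3 500 r/min and the supernatant A540 read; n=2–3.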

FXIIa [1] = biological target: T1, FXIIa (Homo sapiens, UniProt P00748); assay: Chromogenic assay, FXIIa; type: biochemical
T1 sequence (P00748 373-615 limits assumed): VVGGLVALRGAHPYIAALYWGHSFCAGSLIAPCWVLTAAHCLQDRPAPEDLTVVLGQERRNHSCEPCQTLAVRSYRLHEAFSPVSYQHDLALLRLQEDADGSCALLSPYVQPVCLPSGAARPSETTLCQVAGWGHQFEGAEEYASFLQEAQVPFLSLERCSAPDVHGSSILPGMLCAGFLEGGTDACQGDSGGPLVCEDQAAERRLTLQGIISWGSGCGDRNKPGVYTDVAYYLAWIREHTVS
T1 sequence (P00748 20-372 partner limits assumed): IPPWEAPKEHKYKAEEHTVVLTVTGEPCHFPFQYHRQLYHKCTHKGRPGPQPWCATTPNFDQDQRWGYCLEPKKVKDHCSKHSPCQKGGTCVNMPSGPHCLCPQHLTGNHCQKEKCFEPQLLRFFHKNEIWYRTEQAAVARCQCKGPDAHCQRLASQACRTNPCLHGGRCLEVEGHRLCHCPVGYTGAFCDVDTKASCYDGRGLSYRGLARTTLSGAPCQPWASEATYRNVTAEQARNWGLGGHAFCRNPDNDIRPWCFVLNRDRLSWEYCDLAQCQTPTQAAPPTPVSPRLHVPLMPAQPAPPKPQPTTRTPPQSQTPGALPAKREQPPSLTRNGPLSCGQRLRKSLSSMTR

PK [2] = biological target: T2, PK (Homo sapiens, UniProt P03952); assay: Chromogenic assay, PK; type: biochemical
Target sequence in this assay (P03952 391-638 limits assumed): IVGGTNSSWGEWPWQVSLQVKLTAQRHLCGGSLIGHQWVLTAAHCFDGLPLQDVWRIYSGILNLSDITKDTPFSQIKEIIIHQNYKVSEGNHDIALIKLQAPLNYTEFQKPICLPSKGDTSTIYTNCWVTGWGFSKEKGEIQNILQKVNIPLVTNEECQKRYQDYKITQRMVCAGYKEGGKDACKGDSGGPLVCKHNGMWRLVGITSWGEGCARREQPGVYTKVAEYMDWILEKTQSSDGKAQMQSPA
Target sequence in this assay (P03952 20-390 partner limits assumed): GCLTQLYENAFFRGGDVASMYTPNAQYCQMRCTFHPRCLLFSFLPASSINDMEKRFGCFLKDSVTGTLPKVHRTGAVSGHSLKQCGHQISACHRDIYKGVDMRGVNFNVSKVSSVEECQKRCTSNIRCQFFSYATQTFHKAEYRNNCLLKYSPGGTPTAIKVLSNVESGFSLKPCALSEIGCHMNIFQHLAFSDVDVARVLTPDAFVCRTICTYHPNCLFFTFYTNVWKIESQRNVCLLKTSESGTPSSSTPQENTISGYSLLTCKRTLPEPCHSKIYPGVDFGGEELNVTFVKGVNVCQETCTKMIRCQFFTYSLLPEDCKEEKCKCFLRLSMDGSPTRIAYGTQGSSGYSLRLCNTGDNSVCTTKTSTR

[3] = tested on: mouse peritoneal macrophages; assay: Cytotoxicity assay; type: cell-based; settings: 12.5 to 200 μg/mL, 8 h, CCK8
Outline: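 Peritoneal macrophages were elicited in mice with i.p. 3% thioglycollate broth and collected by PBS lavage after 3 days. Cells were cultured in RPMI1640 at 37°C, 5% CO2, seeded at 1×10^6 cells/well and allowed 12 h to adhere. Test compound (12.5–200 µg/mL, plus 0) was added for 8 h, then CCK-8 for 3 h and OD450 read. Viability is expressed as % of control; n=8–12.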

mouse splenocytes = assay: Cytotoxicity assay; type: cell-based; settings: 12.5 to 200 μg/mL, 8 h, CCK8
Outline: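 Mouse splenocytes were prepared by crushing fresh spleens in PBS and passing them through a 200-mesh sieve. Cells were cultured in RPMI1640 at 37°C, 5% CO2, seeded at 2×10^5 cells/well and given 12 h to settle. Test compound (12.5–200 µg/mL, plus 0) was added for 8 h, followed by CCK-8 for 3 h and an OD450 read. Viability is reported as % of control; n=8–12.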

PK [4] = biological target: T2, PK; assay: SPR, PK over LE6-coupled chip; type: binding
male C57BL/6 J mice = assay: Bleeding assay; type: in vivo, mouse
Outline: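 Dosing 15 min before cutting: test compound at 0.5 or 2 mg/kg i.v., 0.9% saline (control) or heparin sodium 2 500 U/kg (reference). Mice were male C57BL/6J, 6 weeks old, 18–20 g, n=6–7. Tail cut 2 mm from the tip and immersed in sterile saline at 37°C. Bleeding time recorded until blood flow stopped.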

HEK 293T cells = assay: Cytotoxicity assay; type: cell-based, human; settings: 12.5 to 200 μg/mL, 8 h, CCK8
Outline: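 HEK 293T cells were grown in DMEM/F-12 with 10% FBS and 1% penicillin-streptomycin at 37°C, 5% CO2. They were seeded at 3×10^4 cells/well and allowed 12 h to adhere. Test compound (12.5–200 µg/mL, plus 0) was added for 8 h. CCK-8 was then added for 3 h and OD450 read. Viability is given as % of untreated control; n=8–12.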

FXIIa [5] = biological target: T1, FXIIa; assay: SPR, FXIIa over LE6-coupled chip; type: binding; settings: read-out: Kd (dissociation rate constant)
male C57BL/6J mice = assay: FeCl3-induced carotid artery thrombosis; type: in vivo, mouse; settings: 2 500 U/kg i.v., 10% FeCl3, 5 min and 10 min, vs PBS-treated group
Outline: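 Male C57BL/6J mice (6 weeks old, n=6–7) were given i.v. saline (100 µL; control), heparin sodium 2 500 U/kg, or test compound at 0.5 or 2 mg/kg, 5 min before induction, under anaesthesia. Filter paper with 10% (w/v) FeCl3 was applied to the exposed left carotid artery for 30 s. Flow in the region of interest was followed by laser speckle perfusion imaging for 30 min, with images analysed at 5 and 10 min. Occlusion was scored as a red-to-blue change.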

acute IS patients = settings: ref Kim, 2019; Simão et al., 2017; cited from earlier work
[6] = biological target: T3, activated factor XII (FXIIa) (UniProt P00748 20-372; P00748 373-615); assay: chromogenic enzyme inhibition assay
T3 sequence (looked up) 1: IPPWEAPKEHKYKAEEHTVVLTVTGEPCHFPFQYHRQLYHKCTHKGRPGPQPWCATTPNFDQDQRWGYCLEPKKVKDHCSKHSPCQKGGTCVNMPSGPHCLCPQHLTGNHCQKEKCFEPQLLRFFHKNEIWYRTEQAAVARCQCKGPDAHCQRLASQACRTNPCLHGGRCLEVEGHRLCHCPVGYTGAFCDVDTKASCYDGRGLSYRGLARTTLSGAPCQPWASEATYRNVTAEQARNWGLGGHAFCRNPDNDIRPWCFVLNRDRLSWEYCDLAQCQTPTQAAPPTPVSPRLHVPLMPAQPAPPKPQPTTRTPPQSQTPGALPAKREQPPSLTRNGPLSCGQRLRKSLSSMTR
T3 sequence (looked up) 2: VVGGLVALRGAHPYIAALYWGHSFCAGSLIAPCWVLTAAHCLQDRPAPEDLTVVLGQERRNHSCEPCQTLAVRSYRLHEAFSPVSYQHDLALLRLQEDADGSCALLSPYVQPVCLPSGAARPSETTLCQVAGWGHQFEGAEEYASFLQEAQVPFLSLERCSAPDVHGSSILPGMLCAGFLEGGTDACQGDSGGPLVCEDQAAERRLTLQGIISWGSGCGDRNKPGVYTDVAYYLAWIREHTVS

plasma kallikrein (PK) [7] = biological target: T4, plasma kallikrein (PK) (UniProt P03952 20-390; P03952 391-638); assay: chromogenic enzyme inhibition assay
[8] = biological target: T3, activated factor XII (FXIIa); assay: SPR
plasma kallikrein (PK) [9] = biological target: T4, plasma kallikrein (PK); assay: SPR
[10] = biological target: T3, activated factor XII (FXIIa); assay: cell-based or functional assay

T4 sequence (P03952 20-390, chain 1 of 2): as the sequence (P03952 20-390 partner limits assumed) above
T4 sequence (P03952 391-638, chain 2 of 2): as the sequence (P03952 391-638 limits assumed) above

## LSEEPE [LE6, Leu-Ser-Glu-Glu-Pro-Glu]
erythrocytes
  hemolysis: no hemolytic side effects
FXIIa [1]
  IC50: 71 µM
FXIIa [1]; read-out: inhibition rate of FXIIa
  inhibition at 285 µM: 88.6%
PK [2]
  IC50: ~71 µM
[3]
  toxic effects on proliferation: no toxic effects
Mouse splenocytes
  toxic effects on proliferation: no toxic effects
PK [4]; read-out: Ka (association rate constant)
  kon: 1790 M⁻¹ s⁻¹
PK [4]; read-out: Kd (dissociation rate constant)
  koff: 0.0141 s⁻¹
Male C57BL/6 J mice; 0.5 mg/kg i.v., 15 min before tail cut, n=6–7
  bleeding time: without notably extending bleeding time
Male C57BL/6 J mice; LE6 2 mg/kg i.v. vs heparin sodium 2 500 U/kg i.v.
  bleeding time relative to heparin sodium: approximately half that induced by the clinically anticoagulant heparin sodium
HEK 293T cells
  toxic effects on proliferation: no toxic effects
FXIIa [5]
  koff: 0.118 s⁻¹

## heparin sodium
Male C57BL/6J mice
  blood flow after FeCl3-induction: increased blood flow at 5 min and 10 min

## tissue plasminogen activator [tPA]
Acute IS patients
  efficacy in acute IS: efficacious when administered within 4.5 hours of stroke onset

## LSEEPE [oligopeptide LE6 (Leu-Ser-Glu-Glu-Pro-Glu)]
[6]
  Ki: 6.37 µM
Plasma kallikrein (PK) [7]
  Ki: 44 µM
[8]
  Kd: 46.4 µM
Plasma kallikrein (PK) [9]
  Kd: 7.88 µM
[10]
  FXIIa activity on chromogenic substrate S-2302, IC50: 71 µM

From publication PMC11491786 (Zoological Research, 2024)
